From ChEMBL document CHEMBL4038313, “Expanding the Antiviral Spectrum of 3-Fluoro-2-(phosphonomethoxy)propyl Acyclic Nucleoside Phosphonates: Diamyl Aspartate Amidate Prodrugs” (J Med Chem, 2017)

What was measured:
[1] = system: Human immunodeficiency virus 1; test: Antiviral activity against HIV-1 infected in human MT4 cells measured on day 5 post-infection by trypan blue dye staining-based method; type: functional, cell-based; conditions: Human immunodeficiency virus 1, MT4, 120 h
[2] = system: Human immunodeficiency virus 2; test: Antiviral activity against HIV-2 infected in human MT4 cells measured on day 5 post-infection by trypan blue dye staining-based method; type: functional, cell-based; conditions: Human immunodeficiency virus 2, MT4, 120 h
[3] = system: Human immunodeficiency virus 1; test: Antiviral activity against CXCR4-tropic HIV-1 NL4-3 infected in human TZM-bl cells assessed as inhibition of virus-induced cytopathic effect preincubated with cells for 30 mins followed by viral infection measured after 48 hrs in presence of p-24 HIV-1 Ag by luciferase reporter gene assay; type: functional, cell-based; conditions: Human immunodeficiency virus 1, NL4-3, TZM-bl
Outline: (§1)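 TZM-bl cells, 1 × 10^4 per well in DMEM with 10% FBS and 10 mM […], incubated 30 min at 37 °C with compound. Then HIV-1 NL4.3 (X4) or BaL (R5) added at 100 pg p24 Ag per well. After 48 h, cells lysed with luciferase substrate. Tat-induced luminescence read after 10 min dark incubation as a measure of replication.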

[4] = system: Human immunodeficiency virus 1; test: Antiviral activity against CCR5 tropic HIV1 BaL infected in human TZM-bl cells assessed as inhibition of virus-induced cytopathic effect preincubated with cells for 30 mins followed by viral infection measured after 48 hrs in presence of p-24 HIV-1 Ag by luciferase reporter gene assay; type: functional, cell-based; conditions: Human immunodeficiency virus 1, BaL; outline: as §1
[5] = Cytotoxicity against human TZM-bl cells assessed as cell viability by tetrazolium dye assay; type: cell-based
[6] = system: Human immunodeficiency virus 1; test: (§2) Antiviral activity against CXCR4-tropic HIV-1 NL4-3 infected in human PHA-stimulated PBMC assessed as inhibition of viral replication by measuring reduction in p24 antigen production preincubated with cells for 30 mins followed by viral infection measured on day 10 post infection in presence of IL-2 by ELISA; type: functional; conditions: Human immunodeficiency virus 1, NL4-3
Outline: (§3)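 PBMCs stimulated with 2 μg/mL PHA for 3 days at 37 °C, then 5 × 10^5 cells/ml preincubated 30 min at 37 °C with serial compound dilutions plus 2 ng/mL IL-2. Infected with 1500 pg/well HIV-1 BaL or 500 pg/well other isolates. IL-2 re-added on days 3 and 6. Supernatant p24 Ag measured by ELISA at day 10. EC50 is 50% inhibition of replication.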

[7] = system: Human immunodeficiency virus 1; test: as §2, with “CCR5 tropic HIV1 BaL” for “CXCR4-tropic HIV-1 NL4-3”; type: functional; conditions: Human immunodeficiency virus 1, BaL; outline: as §3
[8] = Cytotoxicity against human PHA-stimulated PBMC assessed as cell viability by tetrazolium dye assay; type: cell-based
[9] = Selectivity index, ratio of CC50 for human TZM-bl cells to EC50 for CXCR4-tropic HIV-1 NL4-3 infected in human TZM-bl cells; type: toxicity, cell-based; conditions: read-out: Ratio CC50/EC50
[10] = Selectivity index, ratio of CC50 for human TZM-bl cells to EC50 for CCR5 tropic HIV1 BaL infected in human TZM-bl cells; type: toxicity, cell-based; conditions: read-out: Ratio CC50/EC50
[11] = Selectivity index, ratio of CC50 for human PHA-stimulated PBMC to IC50 for CXCR4-tropic HIV-1 NL4-3 infected in human PHA-stimulated PBMC
[12] = Selectivity index, ratio of CC50 for human PHA-stimulated PBMCs to IC50 for CCR5 tropic HIV1 BaL infected in human PHA-stimulated PBMC
[13] = system: Human immunodeficiency virus 1; test: Antiviral activity against tenofovir-resistant CXCR4-tropic HIV-1 NL4-3 harboring reverse transcriptase K65R mutant infected in human MT4 cells assessed as inhibition of viral replication inhibition of virus-induced cytopathic effect after 6 days by XTT dye based assay; type: functional, cell-based; conditions: Human immunodeficiency virus 1, NL4-3, MT4, 144 h
Outline: (§4)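 MT-4 cells, 1 × 10^4 per well, given compound dilutions and wild-type NL4-3 or K65R NL4-3. Virus titred to give 85–95% cell killing at day 6. Incubated 6 days at 37 °C, 5% CO2. Viability read by XTT at 450/650 nm. EC50 from CPE reduction and toxicity from uninfected drug wells, by four-parameter fit. Fold change is K65R EC50 over wild-type EC50.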

[14] = system: Human immunodeficiency virus 1; test: Selectivity ratio of EC50 for tenofovir-resistant CXCR4-tropic HIV-1 NL4-3 harboring reverse transcriptase K65R mutant infected in human MT4 cells to EC50 for CXCR4-tropic HIV-1 NL4-3 infected in human MT4 cells; type: functional; outline: as §4
[15] = Cytotoxicity against human MT4 cells assessed as reduction in cell viability after 6 days by XTT tetrazolium dye-based assay; outline: as §4
Hepatitis B virus = test: Antiviral activity against HBV ayw1 infected in human HepG2(2.2.15) cells assessed as reduction in viral replication by measuring extracellular viral DNA copy number after 6 days by real-time qPCR method; type: functional, cell-based; conditions: ayw1, HepG2 2.2.15, 144 h
Outline: (§5)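 HepG2.2.15 cells (two copies of HBV ayw1 genome), 1.5 × 10^4/well in DMEM with 2% FBS and 380 μg/mL G418. After 16–24 h, compound added in triplicate, medium with compound renewed at day 3. Supernatant collected at day 6, Pronase-treated, and extracellular HBV DNA measured by TaqMan qPCR (precore/core) against an HBV DNA standard curve. EC50/EC90 derived; CC50 by MTS uptake.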

[16] = Cytotoxicity against human HepG2.2.15 cells assessed as cell viability by tetrazolium dye uptake assay; type: cell-based, HepG2 2.2.15
Outline: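 HepG2.2.15 cells (two integrated copies of HBV ayw1 genome) were seeded at 1.5 × 10^4 cells/well in DMEM with 2% FBS, 380 μg/mL G418, glutamine, antibiotics and nonessential amino acids. After 16−24 h, medium with various compound concentrations was added in triplicate and renewed on day 3. After 6 days of treatment, viability was read by MTS uptake and CC50 was calculated.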

[17] = Selectivity index, ratio of CC50 for HepG2.2.15 cells to EC50 for HBV ayw1 infected in human HepG2(2.2.15) cells assessed as reduction in viral replication by measuring extracellular viral DNA copy; outline: as §5
Human betaherpesvirus 5 [18] = test: Antiviral activity against Human cytomegalovirus AD169 infected in HEL cells assessed as inhibition of virus-induced cytopathic effect; type: functional, cell-based; conditions: Human betaherpesvirus 5, AD169, HEL
Outline: (§6)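 HEL fibroblast monolayers inoculated with 100 CCID50 HCMV (AD-169, Davis) or 20 PFU VZV (TK+ Oka, TK− 07-1). Adsorbed 1–2 h, inoculum removed, then incubated with compound dilutions. HCMV cytopathicity or VZV plaques scored once untreated infected controls reached completion. EC50 is 50% reduction. SI is CC50/EC50, and the potency ratio is the ratio of EC50s.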

Human betaherpesvirus 5 [19] = test: Antiviral activity against HCMV Davis strain infected in HEL cells assessed as inhibition of virus-induced cytopathic effect; type: functional, cell-based; conditions: Human betaherpesvirus 5, Davis; outline: as §6
Human alphaherpesvirus 3 [20] = test: Antiviral activity against thymidine kinase expressing Varicella-Zoster virus Oka strain assessed as inhibition of plaque formation; type: functional; conditions: Human alphaherpesvirus 3, strain Oka vaccine; outline: as §6
Human alphaherpesvirus 3 [21] = test: Antiviral activity against thymidine kinase deficient Varicella-Zoster virus 07-1 infected in HEL cells assessed as inhibition of plaque formation; type: functional, cell-based; conditions: Human alphaherpesvirus 3, 07-1, HEL; outline: as §6
[22] = Cytotoxic activity against HEL cells assessed as alteration of cell morphology after 3 days by microscopic method; type: cell-based; conditions: human
Outline: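 HEL cells with compound; MCC is the lowest concentration giving microscopically detectable alteration of cell morphology.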

[23] = Cytotoxic activity against HEL cells assessed as reduction in cell proliferation after 3 days by coulter counting method; type: cell-based; conditions: human
Outline: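 HEL cells seeded at 5 × 10^3/well, grown 24 h, then given compound for 3 days at 37 °C. Cell number counted by Coulter counter. CC50 is 50% reduction of proliferation relative to untreated controls, read from graphic plots.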

[24] = Half life in human plasma at 1 uM by HPLC-MS/MS method; type: ADME, cell-free
Outline: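 Human plasma preincubated 10 min with pH 7.4 phosphate buffer at 37 °C. Compound added at final 1 μM and sampled at 0, 0.5, 1, 1.5 and 2 h into acetonitrile. Centrifuged and analysed by HPLC-MS/MS. t1/2 is the mean of two experiments.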

[25] = Half life in human liver microsomes at 0.1 uM in presence of NADPH by HPLC-MS/MS method; type: ADME, microsome
Outline: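 Pooled human liver microsomes preincubated 10 min at 37 °C with an NADPH-regenerating system (1 mM NADP, 5 mM G6P, G6PDH) in pH 7.4 phosphate with 3 mM MgCl2 and 1 mM EDTA. Compound added at final 0.1 μM and sampled at 0–60 min into acetonitrile/methanol. Analysed by HPLC-MS/MS, mean of two experiments.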

[26] = Selectivity index, ratio of CC50 for human HEL cells to EC50 for HCMV AD-169 strain; outline: as §6
[27] = Selectivity index, ratio of CC50 for human HEL cells to EC50 for HCMV Davis strain; outline: as §6
[28] = system: Human immunodeficiency virus 1; test: Antiviral activity against CXCR4-tropic HIV-1 NL4-3 infected in human MT4 cells assessed as inhibition of virus-induced cytopathic effect after 6 days by XTT dye based assay; type: functional, cell-based; conditions: Human immunodeficiency virus 1, NL4-3, MT4, 144 h; outline: as §4

With `Nc1nc(N)c2ncn(C[C@H](CF)OCP(=O)(O)O)c2n1` the EC50 [1] was 4300 nM and the EC50 [2] was 4600 nM.
In the case of `Nc1nc2c(ncn2CC(CF)OCP(=O)(O)O)c(=O)[nH]1` (centres undefined), the EC50 [1] is reported as 5000 nM and the EC50 [2] is reported as 5000 nM.
With `CCCCCOC(=O)C[C@H](NP(=O)(CO[C@@H](CF)Cn1cnc2c(=O)[nH]c(N)nc21)Oc1ccccc1)C(=O)OCCCCC` (some centres undefined) the EC50 [3] was 73 nM, the EC50 [4] was 60 nM and the CC50 [5] was over 100000 nM. It also gave an IC50 [6] of 20 nM, an IC50 [7] of 170 nM and a CC50 [8] of 9310 nM. For the same compound, the selectivity ratio [9] was over 1370, the selectivity ratio [10] was over 1670 and the “Ratio CC50/IC50” value [11] was 466. The “Ratio CC50/IC50” value [12] was 55, the EC50 [13] was 80 nM and the “Ratio EC50” value [14] was 8. The CC50 at 144 h [15] was over 1000 nM, the EC50 (Hepatitis B virus) was 20 nM and the EC90 (Hepatitis B virus) was 620 nM. For the same compound, the CC50 [16] was over 100000 nM, the “Ratio CC50/EC50” value [17] was over 5000 and the EC50 (Human betaherpesvirus 5 [18]) was 4430 nM. For the same compound, the EC50 (Human betaherpesvirus 5 [19]) was 1980 nM, the EC50 (Human alphaherpesvirus 3 [20]) was 890 nM and the EC50 (Human alphaherpesvirus 3 [21]) was 110 nM. For the same compound, the MCC at 72 h [22] was 153 µM, the CC50 at 72 h [23] was 10200 nM and the half-life at 1 µM [24] was 73 min. For the same compound, the half-life at 0.1 µM [25] was 2 min, the “Ratio CC50/EC50” value [26] was under 10 and the “Ratio CC50/EC50” value [27] was under 10. It also gave an EC50 [28] of 10 nM.
In the case of `CCCCCOC(=O)C[C@H](NP(=O)(CO[C@H](CF)Cn1cnc2c(=O)[nH]c(N)nc21)Oc1ccccc1)C(=O)OCCCCC` (some centres undefined), the EC50 [3] is reported as 160 nM, the EC50 [4] is reported as 220 nM and the CC50 [5] is reported as over 100000 nM. For the same compound, the IC50 [6] was 30 nM, the IC50 [7] was 130 nM and the CC50 [8] was 11200 nM. For the same compound, the selectivity ratio [9] was over 625, the selectivity ratio [10] was over 455 and the “Ratio CC50/IC50” value [11] was 374. For the same compound, the “Ratio CC50/IC50” value [12] was 86, the EC50 (Hepatitis B virus) was 130 nM and the EC90 (Hepatitis B virus) was 2860 nM. For the same compound, the CC50 [16] was over 100000 nM, the “Ratio CC50/EC50” value [17] was over 769 and the EC50 (Human betaherpesvirus 5 [18]) was 5940 nM. The EC50 (Human betaherpesvirus 5 [19]) was 3050 nM, the EC50 (Human alphaherpesvirus 3 [20]) was 590 nM and the EC50 (Human alphaherpesvirus 3 [21]) was 79 nM. The MCC at 72 h [22] was 153 µM, the CC50 at 72 h [23] was 27800 nM and the “Ratio CC50/EC50” value [26] was under 10. For the same compound, the “Ratio CC50/EC50” value [27] was under 10.
